Consider 1 substance from publication PMC3667555 (Bioconjugate chemistry, 2013).

The data set has as its system U87MG human glioma xenografts. Nature of the data set: Biodistribution in athymic nude mice bearing U87MG glioma xenografts. The data set is classed as in vivo. The following applies: 1 h p.i. A digest of the protocol: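 Female athymic nu/nu mice (4–5 weeks at purchase) received 5 × 10^6 U87MG cells in the shoulder flank and were used 4 weeks later (tumor 0.1–0.5 g, mice 20–25 g). Each got ~0.1 MBq HPLC-purified 99mTc radiotracer in saline by tail vein. Killed by pentobarbital overdose at 60 min p.i.; blood by heart puncture; organs washed, weighed, γ-counted; %ID/g; n = 4–6.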

[1] abbreviates: tail-vein injection, without RGD2.

As for “[^99mTc(HYNIC-3P-RGD2)(tricine)(TPPTS)] [Compound 5]”, the Tumor/Blood worked out at 15.36 ± 1.01, the Tumor/Liver was determined as 2.55 ± 0.36, the Tumor/Lung is 1.71 ± 0.05 and the Tumor/Muscle is 6.58 ± 1.58. Also, under “tail-vein injection”, the Blood uptake came out at 0.47 ± 0.06 %ID/g, the Brain uptake is given as 0.17 ± 0.03 %ID/g, the Eyes uptake is reported as 1.40 ± 0.13 %ID/g and the Heart uptake was 1.67 ± 0.15 %ID/g. Under “tail-vein injection”, this substance came in with a Kidneys uptake of 12.28 ± 1.09 %ID/g, a Liver uptake of 2.92 ± 0.77 %ID/g, a Lungs uptake of 4.25 ± 0.63 %ID/g and a Muscle uptake of 1.12 ± 0.15 %ID/g. Where the note is “tail-vein injection”, this substance registered a Spleen uptake of 3.11 ± 0.18 %ID/g. Further, under setting [1], the Intestine uptake is given as 9.45 ± 1.31 %ID/g and the Tumor uptake amounted to 7.24 ± 0.95 %ID/g.
